Test results reported in ChEMBL document CHEMBL1132961 (J Med Chem, 2000).

Experiments:
[1] = Effective concentration required for antiviral activity against HIV-1 1002-60 in PBMC cells; assay type: functional, cell-based; conditions: Homo sapiens
Summary of the method: (§1)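 PBMC cells infected with HIV-1 clinical isolates, using an XTT cytopathic assay similar to the CEM assay. EC50 read as protection from viral cytopathic effect.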

[2] = Tested for cytotoxic activity against HIV-1 1026-60 in PBMC cells; assay type: cell-based; conditions: human, read-out: TC50 (the source's name)
[3] = Effective concentration required for antiviral activity against HIV-1 144-44 in PBMC cells; assay type: functional, cell-based; conditions: Homo sapiens; summary of the method: as §1
[4] = Tested for cytotoxic activity against HIV-1 144-44 in PBMC cells; assay type: cell-based; conditions: human, read-out: TC50 (the source's name)
[5] = Effective concentration required for antiviral activity against HIV-1 1026-60 in PBMC cells; assay type: functional, cell-based; conditions: Homo sapiens; summary of the method: as §1
[6] = Tested for cytotoxic activity against HIV-1 1002-60 in PBMC cells; assay type: cell-based; conditions: human, read-out: TC50 (the source's name)
[7] = Concentration which elicits cytotoxicity in 50% of uninfected human lymphocyte derived CEM cells; assay type: cell-based, CCRF-CEM; conditions: uninfected CCRF-CEM cells, read-out: TC50 (the source's name)
Summary of the method: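 Cytotoxicity measured in uninfected human lymphocyte-derived CEM cells by XTT protocol.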

[8] = tested on: Human immunodeficiency virus 1; experiment: Effective concentration at which 50% of the HIV-IIIB-infected human lymphocyte-derived CEM cells protected from HIV-1 infection; conditions: Human immunodeficiency virus 1, CCRF-CEM
[9] = Effective concentration required for antiviral activity against HIV-1 WeJo in PBMC cells; assay type: functional, cell-based; conditions: Homo sapiens; summary of the method: as §1
[10] = Effective concentration required for antiviral activity against HIV-1 SLKA in PBMC cells; assay type: functional, cell-based; conditions: Homo sapiens; summary of the method: as §1
[11] = Effective concentration required for antiviral activity against HIV-1 RoJo in PBMC cells; assay type: functional, cell-based; conditions: Homo sapiens; summary of the method: as §1
[12] = Effective concentration required for antiviral activity against HIV-1 TEKI in PBMC cells; assay type: functional, cell-based; conditions: Homo sapiens; summary of the method: as §1
[13] = target: T1, Human immunodeficiency virus type 1 protease (Human immunodeficiency virus 1, UniProt Q72874); experiment: Activity of potent nonpeptidic inhibitor against protease
Summary of the method: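 Incubated with 40 µM His-Lys-Ala-Arg-Val-Leu-(p-NO₂-Phe)-Glu-Ala-Nle-Ser-NH₂ in 1.0% DMSO, pH 6.2 MES buffer (DTT, NaCl, EDTA, PEG 8000) for 60 min at 37 °C, then TFA quench. Substrate and product separated by reverse-phase HPLC, read at 220 nm. % control = conversion with inhibitor / conversion without × 100; IC50 derived.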

CYP3A4 [14] = target: T2, CYP3A4 (Homo sapiens, UniProt P08684); experiment: Residual activity of cytochrome P4503A4 at 1 uM
T2 sequence (P08684 whole entry): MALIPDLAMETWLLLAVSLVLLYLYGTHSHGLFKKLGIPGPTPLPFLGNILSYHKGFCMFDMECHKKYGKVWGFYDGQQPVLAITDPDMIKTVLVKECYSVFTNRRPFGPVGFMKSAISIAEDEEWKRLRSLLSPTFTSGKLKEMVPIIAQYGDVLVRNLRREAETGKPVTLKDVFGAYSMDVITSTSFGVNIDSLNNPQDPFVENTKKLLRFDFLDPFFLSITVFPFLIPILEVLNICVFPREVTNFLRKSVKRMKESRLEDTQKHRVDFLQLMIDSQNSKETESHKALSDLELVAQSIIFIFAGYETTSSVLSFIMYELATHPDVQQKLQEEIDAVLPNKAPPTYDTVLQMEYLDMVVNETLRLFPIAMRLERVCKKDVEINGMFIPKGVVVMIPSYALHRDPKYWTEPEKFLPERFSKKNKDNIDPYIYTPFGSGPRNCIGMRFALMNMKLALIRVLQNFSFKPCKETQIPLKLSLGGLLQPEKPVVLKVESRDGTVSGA

CYP2C9 [15] = target: T3, CYP2C9 (Homo sapiens, UniProt P11712); experiment: Residual activity of cytochrome P450 at 10 uM
T3 sequence (P11712 whole entry): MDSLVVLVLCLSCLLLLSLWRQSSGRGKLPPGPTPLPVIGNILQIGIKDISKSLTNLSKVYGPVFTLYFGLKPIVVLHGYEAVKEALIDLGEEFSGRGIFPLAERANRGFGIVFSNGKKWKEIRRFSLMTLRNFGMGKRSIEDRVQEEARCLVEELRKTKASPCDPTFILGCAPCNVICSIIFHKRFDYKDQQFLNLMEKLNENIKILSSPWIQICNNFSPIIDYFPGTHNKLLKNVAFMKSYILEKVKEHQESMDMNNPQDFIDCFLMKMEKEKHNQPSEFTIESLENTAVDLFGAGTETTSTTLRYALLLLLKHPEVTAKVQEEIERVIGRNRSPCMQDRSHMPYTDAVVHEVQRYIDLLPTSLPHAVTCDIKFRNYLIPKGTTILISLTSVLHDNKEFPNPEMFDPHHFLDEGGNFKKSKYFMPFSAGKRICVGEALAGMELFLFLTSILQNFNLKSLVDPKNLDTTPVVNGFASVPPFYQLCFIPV

CYP3A4 [16] = target: T2, CYP3A4; experiment: Residual activity of cytochrome P4503A4 at 10 uM
CYP3A4 [17] = target: T2, CYP3A4; experiment: Residual activity of cytochrome P4503A4 at 100 uM
CYP2C9 [18] = target: T3, CYP2C9; experiment: Residual activity of cytochrome P450 2C9 at 1 uM
[19] = Tested for maximum plasma concentration in mice; assay type: ADME, organism-based; conditions: mouse
Summary of the method: (§2)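 Mice dosed orally by gavage at 25 mg/kg. Vehicle was usually 20% 0.1 N NaOH/80% 0.5% methylcellulose, and in two cases 20% 0.1 N NaOH/80% PEG 400. Plasma Cmax and AUC measured; AUC not determined where Cmax was too low.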

[20] = target: T1, Human immunodeficiency virus type 1 protease; experiment: Tested for binding affinity against HIV protease
[21] = AUC value in mice; assay type: ADME, organism-based; conditions: mouse, plasma; summary of the method: as §2
[22] = Tested for maximum plasma concentration in rats; assay type: ADME, organism-based; conditions: rat
Summary of the method: (§3)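 Rats given 10 mg/kg orally in NaOH solution buffered to pH 7.4. Plasma Cmax, T1/2 and AUC determined.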

[23] = Half-life period in rat; assay type: ADME, organism-based; conditions: in vivo; summary of the method: as §3
[24] = AUC value in rat; assay type: ADME; conditions: plasma; summary of the method: as §3
[25] = pooled result: one value given for 5 cell lines, strains, targets or settings

Row | Compound | CC50 [7] | EC50 [8] | IC50 [13] | Cmax [19] | Ki [20] | further results
1 | CC(C)(C)NC(=O)[C@@H]1C[C@@H]2CCCC[C@@H]2CN1C[C@@H](O)[C@H](Cc1ccccc1)NC(=O)[C@H](CC(N)=O)NC(=O)c1ccc2ccccc2n1 | – | – | – | – | – | EC50 [1]: 14500 nM; CC50 [2]: > 50000 nM; EC50 [3]: 11100 nM; CC50 [4]: > 50000 nM; EC50 [5]: 19400 nM; CC50 [6]: > 50000 nM
2 | Cc1cc(SC2=C(O)OC(CCc3ccc(O)cc3)(C(C)C)CC2=O)c(C(C)(C)C)cc1OS(C)(=O)=O (centres undefined) | > 100000 nM | 600 nM | 2.2 nM | – | – | EC50 [1]: 1840 nM; CC50 [2]: > 100000 nM; EC50 [3]: 730 nM; EC50 [9]: 2050 nM; EC50 [10]: 1790 nM; EC50 [11]: 1240 nM; CC50 [4, 25]: > 100000 nM; EC50 [5]: 1120 nM; CC50 [6]: > 100000 nM; EC50 [12]: 1930 nM
3 | Cc1cc(SC2=C(O)OC(CCc3ccc(O)cc3)(C(C)C)CC2=O)c(C(C)(C)C)cc1OS(=O)(=O)c1ccc(C#N)cc1 (centres undefined) | 67000 nM | 600 nM | 4.5 nM | – | – | residual activity at 1 µM (CYP3A4 [14]): 79%; residual activity at 10 µM (CYP2C9 [15]): 18.1%; residual activity at 10 µM (CYP3A4 [16]): 34.6%; residual activity at 100 µM (CYP3A4 [17]): 6.86%; residual activity at 1 µM (CYP2C9 [18]): 83.5%
4 | Cc1cc(SC2=C(O)OC(CCc3ccccc3)(C(C)C)CC2=O)c(C(C)(C)C)cc1NS(=O)(=O)c1ccc(C#N)cc1 (centres undefined) | 66000 nM | 500 nM | 9.1 nM | 2 µM | – | –
5 | Cc1cc(SC2=C(O)OC(CCc3ccc(O)cc3)(C(C)C)CC2=O)c(C(C)(C)C)cc1OS(=O)(=O)c1cccs1 (centres undefined) | 72000 nM | 2400 nM | 21.8 nM | – | – | CC50 [2]: > 100000 nM; EC50 [3]: 540 nM; EC50 [9]: 390 nM; EC50 [10]: 500 nM; EC50 [11]: 700 nM; CC50 [4, 25]: > 100000 nM; EC50 [5]: 1420 nM; EC50 [12]: 780 nM
6 | Cc1cc(SC2=C(O)OC(CCc3ccccc3)(C(C)C)CC2=O)c(C(C)(C)C)cc1NS(=O)(=O)c1ccccn1 (centres undefined) | 67000 nM | 700 nM | 3 nM | 1.14 µM | – | –
7 | Cc1cc(SC2=C(O)OC(CCc3ccc(O)cc3)(C(C)C)CC2=O)c(C(C)(C)C)cc1NS(=O)(=O)c1ccc(C#N)cc1 (centres undefined) | 85000 nM | 1600 nM | 2.2 nM | – | 0.41 nM | –
8 | Cc1cc(SC2=C(O)OC(CCc3ccc(O)cc3)(C(C)C)CC2=O)c(C(C)(C)C)cc1NS(=O)(=O)c1ccc(C(F)(F)F)cn1 (centres undefined) | 68000 nM | 4300 nM | – | 1.27 µM | – | AUC [21]: 980 ng·h/mL
9 | Cc1cc(SC2=C(O)OC(CCc3ccccc3)(C(C)C)CC2=O)c(C(C)(C)C)cc1NS(C)(=O)=O (centres undefined) | > 100000 nM | 1600 nM | – | – | 0.83 nM | –
10 | Cc1cc(SC2=C(O)OC(CCc3ccccc3)(C(C)C)CC2=O)c(C(C)(C)C)cc1O (centres undefined) | 66000 nM | 1800 nM | – | – | 1.1 nM | –
11 | Cc1cc(SC2=C(O)OC(CCc3ccc(O)cc3)(C(C)C)CC2=O)c(C(C)(C)C)cc1OS(=O)(=O)c1cccnc1 (centres undefined) | 76000 nM | 1600 nM | 3.5 nM | 0.63 µM | – | –
12 | Cc1cc(SC2=C(O)OC(CCc3ccc(O)cc3)(C(C)C)CC2=O)c(C(C)(C)C)cc1NS(=O)(=O)c1ccc(C(F)(F)F)cc1 (centres undefined) | 66000 nM | 1100 nM | 18.3 nM | – | – | –
13 | Cc1cc(SC2=C(O)O[C@](CCc3ccc(O)cc3)(C(C)C)CC2=O)c(C(C)(C)C)cc1NS(=O)(=O)c1ccc(C(F)(F)F)cn1 | 66000 nM | 1800 nM | – | – | 0.39 nM | –
14 | Cc1cc(SC2=C(O)O[C@](CCc3ccc(O)cc3)(C(C)C)CC2=O)c(C(C)(C)C)cc1OS(C)(=O)=O | 80000 nM | 530 nM | – | 6.54 µM | 0.03 nM | Cmax [22]: 6.54 µM; half-life [23]: 0.94 h; AUC [24]: 5390 ng·h/mL; AUC [21]: 5400 ng·h/mL
15 | Cc1cc(SC2=C(O)O[C@](CCc3ccccc3)(C(C)C)CC2=O)c(C(C)(C)C)cc1NS(=O)(=O)c1ccc(C(F)(F)F)cn1 | 65000 nM | 450 nM | – | 9.2 µM | 0.31 nM | Cmax [22]: 3.5 µM; half-life [23]: 2.3 h; AUC [24]: 6700 ng·h/mL; AUC [21]: 22000 ng·h/mL
16 | Cc1cc(SC2=C(O)O[C@](CCc3ccccc3)(C(C)C)CC2=O)c(C(C)(C)C)cc1NS(=O)(=O)c1ccc(C#N)cc1 | 31000 nM | 220 nM | – | 10.3 µM | 0.2 nM | Cmax [22]: 3.96 µM; EC50 [3]: 580 nM; EC50 [9]: 110 nM; EC50 [10]: 120 nM; EC50 [11]: 120 nM; CC50 [4, 25]: 55600 nM; half-life [23]: 5.7 h; AUC [24]: 10000 ng·h/mL; EC50 [12]: 100 nM
17 | Cc1cc(SC2=C(O)OC(CCc3ccccc3)(C(C)C)CC2=O)c(C(C)(C)C)cc1NS(=O)(=O)c1cccc(C#N)c1 (centres undefined) | 66000 nM | 1500 nM | – | – | 1.4 nM | –
18 | Cc1cc(SC2=C(O)OC(CCc3ccc(O)cc3)(C(C)C)CC2=O)c(C(C)(C)C)cc1NS(=O)(=O)c1ccccc1 (centres undefined) | 74000 nM | 1400 nM | 1.8 nM | – | 0.53 nM | –
19 | Cc1cc(SC2=C(O)O[C@@](CCc3ccc(O)cc3)(C(C)C)CC2=O)c(C(C)(C)C)cc1NS(=O)(=O)c1ccc(C(F)(F)F)cn1 | 66000 nM | 18000 nM | – | – | 9.54 nM | –
20 | Cc1cc(SC2=C(O)O[C@@](CCc3ccccc3)(C(C)C)CC2=O)c(C(C)(C)C)cc1NS(=O)(=O)c1ccc(C(F)(F)F)cn1 | 66000 nM | 5900 nM | – | – | 6.4 nM | –
21 | Cc1cc(SC2=C(O)OC(CCc3ccccc3)(C(C)C)CC2=O)c(C(C)(C)C)cc1NS(=O)(=O)c1ccc(C(F)(F)F)cn1 (centres undefined) | 66000 nM | 600 nM | – | – | 1.04 nM | EC50 [1]: 610 nM; CC50 [2]: > 100000 nM; EC50 [3]: 260 nM; EC50 [9]: 690 nM; EC50 [10]: 710 nM; EC50 [11]: 680 nM; CC50 [4, 25]: > 100000 nM; EC50 [5]: 270 nM; CC50 [6]: > 100000 nM; EC50 [12]: 810 nM
22 | Cc1cc(SC2=C(O)OC(CCc3ccc(O)cc3)(C(C)C)CC2=O)c(C(C)(C)C)cc1NS(=O)(=O)c1cccc(C#N)c1 (centres undefined) | > 100000 nM | 5300 nM | – | – | 0.21 nM | –
23 | Cc1cc(SC2=C(O)OC(CCc3ccccc3)(C(C)C)CC2=O)c(C(C)(C)C)cc1OS(=O)(=O)c1ccc(C#N)cc1 (centres undefined) | 25000 nM | 1100 nM | – | – | 0.7 nM | –
24 | CCNS(=O)(=O)Oc1cc(C(C)(C)C)c(SC2=C(O)OC(CCc3ccccc3)(C(C)C)CC2=O)cc1C (centres undefined) | 67000 nM | 800 nM | – | 0.62 µM | – | –
